Experimental findings from ChEMBL document CHEMBL1124366, “Synthesis and biological properties of N63-carboxamides of teicoplanin antibiotics. Structure-activity relationships” (J Med Chem, 1989) are described below.

Assay [1] deals with Ac2-L-Lys-D-Ala-D-Ala peptide. The assay can be described thus: Association constant with Ac2-L-Lys-D-Ala-D-Ala. The method, boiled down: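 UV difference spectroscopy at 24 ± 2 °C in 4-cm unthermostated cells. Antibiotic was at 30 μM in 10% MeOH in sodium phosphate buffer, pH 9, and titrated with Ac2-L-Lys-D-Ala-D-Ala. ΔA was monitored at 294 nm. Ka was taken from the slope of a Scatchard plot.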

The test system of the next assay is Escherichia coli. Kind of assay: In vitro minimum inhibitory concentration against Escherichia coli SKF 12140. It is filed as functional.
The test system of assay [2] is Streptococcus pyogenes. Kind of assay: Subcutaneously administration into mice infected with Streptococcus pyogenes C 203. Format: functional. The note with it: sc. The method, boiled down: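 Mice (five per treatment group, five groups) infected intraperitoneally with about 10⁵ cells of Strep. pyogenes C 203, about 100× the LD50. ED50 (mg/kg) was calculated from the percentage of mice surviving at each dose on day 7.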

The subject of assay [3] is Staphylococcus epidermidis. The assay can be described thus: In vitro minimum inhibitory concentration against Staphylococcus epidermis ATCC 12228. Format: functional.
The test system of another assay is Staphylococcus aureus. The assay can be described thus: In vitro minimum inhibitory concentration against Staphylococcus aureus Tour. It is filed as functional.
The subject of another assay is Streptococcus pneumoniae. The assay can be described thus: In vitro minimum inhibitory concentration against Streptococcus pneumoniae UC41. It is filed as functional.
Assay [4] concerns Streptococcus pyogenes. Kind of assay: In vitro minimum inhibitory concentration against Streptococcus pyogenes C 203. Format: functional.
The test system of another assay is Enterococcus faecalis. The assay can be described thus: In vitro minimum inhibitory concentration against Streptococcus faecalis ATCC 7080. It is filed as functional.
In the next assay the test system is Proteus vulgaris. The assay can be described thus: In vitro minimum inhibitory concentration against Proteus vulgaris X 19 ATCC 881. Format: functional.
For another assay, the system named is Pseudomonas aeruginosa. The assay can be described thus: In vitro minimum inhibitory concentration against Pseudomonas aeruginosa ATCC 10145. It is filed as functional.
Assay [5] deals with Staphylococcus haemolyticus. The assay can be described thus: In vitro minimum inhibitory concentration against Staphylococcus hemolyticus 602 cell line. The note with it: strain 602. Format: functional.

In brackets after ≈: the same amount, converted by molar mass.

Turning to `CC(=O)NC1C(O[C@@H]2c3ccc(c(Cl)c3)Oc3cc4cc(c3O)Oc3ccc(cc3Cl)C[C@H]3NC(=O)[C@H](N)c5ccc(O)c(c5)Oc5cc(O)cc(c5)[C@H](NC3=O)C(=O)N[C@H]4C(=O)N[C@H]3C(=O)N[C@@H]2C(=O)N[C@H](C(=O)NCCCN(C)C)c2cc(O)cc(O)c2-c2cc3ccc2O)OC(CO)C(O)C1O` (stereo partly specified), in [1], the Ka was found to be 54000 M⁻¹. In addition, the MIC in the assay with Escherichia coli is 64 µg/mL (≈ 43.1 µM); in [3], 0.06 µg/mL (≈ 0.0404 µM); with Staphylococcus aureus, 0.12 µg/mL (≈ 0.0807 µM); in the assay on Streptococcus pneumoniae, 0.25 µg/mL (≈ 0.168 µM); in the assay with Streptococcus pyogenes [4], 0.12 µg/mL (≈ 0.0807 µM); against Enterococcus faecalis, 0.25 µg/mL (≈ 0.168 µM). Further, the MIC in the assay on Proteus vulgaris was over 128 µg/mL. The 50% effect level in the assay with Streptococcus pyogenes [2] (ED50) was put at a dose of 2.2 mg/kg.
Turning to `CC(=O)NC1C(O[C@@H]2c3ccc(c(Cl)c3)Oc3cc4cc(c3O)Oc3ccc(cc3Cl)C[C@H]3NC(=O)[C@H](N)c5ccc(O)c(c5)Oc5cc(O)cc(c5)[C@H](NC3=O)C(=O)N[C@H]4C(=O)N[C@H]3C(=O)N[C@@H]2C(=O)N[C@H](C(=O)NCCN2CCOCC2)c2cc(O)cc(O)c2-c2cc3ccc2O)OC(CO)C(O)C1O` (stereo partly specified), the Ka in assay [1] stood at 34000 M⁻¹. Moreover, the MIC in the assay with Escherichia coli is over 128 µg/mL; in assay [3], 0.12 µg/mL (≈ 0.0792 µM); against Staphylococcus aureus it was 0.12 µg/mL (≈ 0.0792 µM); against Streptococcus pneumoniae, 1 µg/mL (≈ 0.66 µM); against Streptococcus pyogenes [4] it was 0.5 µg/mL (≈ 0.33 µM); with Enterococcus faecalis, 0.5 µg/mL (≈ 0.33 µM). In the assay with Proteus vulgaris, this compound registered an MIC of over 128 µg/mL.
Turning to `CCN1CCCC1CNC(=O)[C@H]1NC(=O)[C@H]2NC(=O)[C@H](NC(=O)[C@@H]3NC(=O)[C@H]4NC(=O)[C@@H](Cc5ccc(c(Cl)c5)Oc5cc3cc(c5O)Oc3ccc(cc3Cl)[C@H]2O)NC(=O)[C@H](N)c2ccc(O)c(c2)Oc2cc(O)cc4c2)c2ccc(O)c(c2)-c2c(O)cc(O)cc21` (stereo partly specified), the MIC with Escherichia coli came out at 4 µg/mL (≈ 3.06 µM); against Pseudomonas aeruginosa, 64 µg/mL (≈ 48.9 µM); in [3], 0.06 µg/mL (≈ 0.0458 µM); in assay [5] it was 0.12 µg/mL (≈ 0.0917 µM); against Staphylococcus aureus it was 0.06 µg/mL (≈ 0.0458 µM); with Streptococcus pneumoniae, 0.06 µg/mL (≈ 0.0458 µM). Besides, the MIC in the assay with Streptococcus pyogenes [4] worked out at 0.06 µg/mL (≈ 0.0458 µM); against Enterococcus faecalis, 0.12 µg/mL (≈ 0.0917 µM); in the assay with Proteus vulgaris it was 32 µg/mL (≈ 24.4 µM). In addition, the ED50 in the assay with Streptococcus pyogenes [2] was found to be 1.25 mg/kg.
Regarding `CNCCCN(C)C(=O)[C@H]1NC(=O)[C@H]2NC(=O)[C@H](NC(=O)[C@@H]3NC(=O)[C@H]4NC(=O)[C@@H](Cc5ccc(c(Cl)c5)Oc5cc3cc(c5O)Oc3ccc(cc3Cl)[C@H]2O)NC(=O)[C@H](N)c2ccc(O)c(c2)Oc2cc(O)cc4c2)c2ccc(O)c(c2)-c2c(O)cc(O)cc21`, the MIC against Escherichia coli came to 2 µg/mL (≈ 1.56 µM); against Pseudomonas aeruginosa, 16 µg/mL (≈ 12.5 µM); in [3] it was 0.06 µg/mL (≈ 0.0468 µM); in assay [5], 0.06 µg/mL (≈ 0.0468 µM); in the assay on Staphylococcus aureus, 0.06 µg/mL (≈ 0.0468 µM); in the assay on Streptococcus pneumoniae, 0.12 µg/mL (≈ 0.0935 µM). The values for the MIC in the assay with Streptococcus pyogenes [4], against Enterococcus faecalis and against Proteus vulgaris were 0.06 µg/mL (≈ 0.0468 µM), 0.12 µg/mL (≈ 0.0935 µM) and 32 µg/mL (≈ 24.9 µM), respectively. In the assay with Streptococcus pyogenes [2], this compound had an ED50 of 0.95 mg/kg.
`CC(=O)N[C@@H]1[C@H](O[C@@H]2c3ccc(c(Cl)c3)Oc3cc4cc(c3O)Oc3ccc(cc3Cl)C[C@H]3NC(=O)[C@H](N)c5ccc(O)c(c5)Oc5cc(O)cc(c5)[C@H](NC3=O)C(=O)N[C@H]4C(=O)N[C@H]3C(=O)N[C@@H]2C(=O)N[C@H](C(=O)O)c2cc(O)cc(O)c2-c2cc3ccc2O)O[C@@H](CO)[C@@H](O)[C@@H]1O`: the Ka in assay [1] amounted to 32000 M⁻¹. In addition, the MIC in the assay on Escherichia coli was over 128 µg/mL; in assay [3], 0.12 µg/mL (≈ 0.0856 µM); in the assay with Staphylococcus aureus, 0.5 µg/mL (≈ 0.357 µM); against Streptococcus pneumoniae, 1 µg/mL (≈ 0.713 µM); against Streptococcus pyogenes [4] it was 0.5 µg/mL (≈ 0.357 µM); in the assay with Enterococcus faecalis it was 1 µg/mL (≈ 0.713 µM). The compound further displayed an MIC in the assay with Proteus vulgaris of over 128 µg/mL. The compound also gave an ED50 with Streptococcus pyogenes [2] of 2.46 mg/kg.
On to `CN(C)CCN(C)C(=O)[C@H]1NC(=O)[C@H]2NC(=O)[C@H](NC(=O)[C@@H]3NC(=O)[C@H]4NC(=O)[C@@H](Cc5ccc(c(Cl)c5)Oc5cc3cc(c5O)Oc3ccc(cc3Cl)[C@H]2O)NC(=O)[C@H](N)c2ccc(O)c(c2)Oc2cc(O)cc4c2)c2ccc(O)c(c2)-c2c(O)cc(O)cc21`, for which the MIC is 8 µg/mL (≈ 6.23 µM) with Escherichia coli; 64 µg/mL (≈ 49.9 µM) against Pseudomonas aeruginosa; 0.06 µg/mL (≈ 0.0468 µM) in [3]; 0.06 µg/mL (≈ 0.0468 µM) in assay [5]; 0.06 µg/mL (≈ 0.0468 µM) in the assay on Staphylococcus aureus; 0.06 µg/mL (≈ 0.0468 µM) against Streptococcus pneumoniae. Also, the MIC against Streptococcus pyogenes [4] was 0.06 µg/mL (≈ 0.0468 µM); in the assay with Enterococcus faecalis, 0.12 µg/mL (≈ 0.0935 µM); against Proteus vulgaris it was 64 µg/mL (≈ 49.9 µM). This compound also yielded an ED50 with Streptococcus pyogenes [2] of 1.25 mg/kg.
`CN(C)CCCCNC(=O)[C@H]1NC(=O)[C@H]2NC(=O)[C@H](NC(=O)[C@@H]3NC(=O)[C@H]4NC(=O)[C@@H](Cc5ccc(c(Cl)c5)Oc5cc3cc(c5O)Oc3ccc(cc3Cl)[C@H]2O)NC(=O)[C@H](N)c2ccc(O)c(c2)Oc2cc(O)cc4c2)c2ccc(O)c(c2)-c2c(O)cc(O)cc21`: the MIC was 8 µg/mL (≈ 6.17 µM) in the assay on Escherichia coli; 32 µg/mL (≈ 24.7 µM) with Pseudomonas aeruginosa; 0.06 µg/mL (≈ 0.0463 µM) in assay [3]; 0.12 µg/mL (≈ 0.0925 µM) in assay [5]; 0.06 µg/mL (≈ 0.0463 µM) with Staphylococcus aureus; 0.12 µg/mL (≈ 0.0925 µM) in the assay on Streptococcus pneumoniae. Further, the MIC worked out at 0.06 µg/mL (≈ 0.0463 µM) with Streptococcus pyogenes [4], 0.12 µg/mL (≈ 0.0925 µM) with Enterococcus faecalis and 32 µg/mL (≈ 24.7 µM) in the assay on Proteus vulgaris. Also, in the assay on Streptococcus pyogenes [2], it took a dose of 0.54 mg/kg to reach the 50% effect level (ED50).
As for `CN(C)CCNC(=O)[C@H]1NC(=O)[C@H]2NC(=O)[C@H](NC(=O)[C@@H]3NC(=O)[C@H]4NC(=O)[C@@H](Cc5ccc(c(Cl)c5)Oc5cc3cc(c5O)Oc3ccc(cc3Cl)[C@H]2O)NC(=O)[C@H](N)c2ccc(O)c(c2)Oc2cc(O)cc4c2)c2ccc(O)c(c2)-c2c(O)cc(O)cc21`, the MIC is 4 µg/mL (≈ 3.15 µM) with Escherichia coli; 16 µg/mL (≈ 12.6 µM) against Pseudomonas aeruginosa; 0.06 µg/mL (≈ 0.0473 µM) in [3]; 0.06 µg/mL (≈ 0.0473 µM) in [5]; 0.06 µg/mL (≈ 0.0473 µM) against Staphylococcus aureus; 0.12 µg/mL (≈ 0.0946 µM) in the assay with Streptococcus pneumoniae. Also, the results for the MIC against Streptococcus pyogenes [4], in the assay on Enterococcus faecalis and in the assay on Proteus vulgaris were 0.06 µg/mL (≈ 0.0473 µM), 0.12 µg/mL (≈ 0.0946 µM) and 32 µg/mL (≈ 25.2 µM), respectively. The compound also returned an ED50 in the assay on Streptococcus pyogenes [2] of 1.25 mg/kg.
As to `NCCCCNC(=O)[C@H]1NC(=O)[C@H]2NC(=O)[C@H](NC(=O)[C@@H]3NC(=O)[C@H]4NC(=O)[C@@H](Cc5ccc(c(Cl)c5)Oc5cc3cc(c5O)Oc3ccc(cc3Cl)[C@H]2O)NC(=O)[C@H](N)c2ccc(O)c(c2)Oc2cc(O)cc4c2)c2ccc(O)c(c2)-c2c(O)cc(O)cc21`, the MIC was 8 µg/mL (≈ 6.3 µM) against Escherichia coli; 32 µg/mL (≈ 25.2 µM) against Pseudomonas aeruginosa; 0.06 µg/mL (≈ 0.0473 µM) in [3]; 0.12 µg/mL (≈ 0.0946 µM) in assay [5]; 0.06 µg/mL (≈ 0.0473 µM) against Staphylococcus aureus; 0.12 µg/mL (≈ 0.0946 µM) in the assay on Streptococcus pneumoniae. In addition, the MIC in the assay on Streptococcus pyogenes [4] was 0.06 µg/mL (≈ 0.0473 µM); against Enterococcus faecalis it was 0.12 µg/mL (≈ 0.0946 µM); in the assay with Proteus vulgaris, 32 µg/mL (≈ 25.2 µM). The ED50 with Streptococcus pyogenes [2] was 0.54 mg/kg.
